Assay results from ChEMBL document CHEMBL4725418, “Design, Synthesis, and Structure-Activity Relationship Studies of Dual Inhibitors of Soluble Epoxide Hydrolase and 5-Lipoxygenase” (J Med Chem, 2020).
Converted amounts (≈) assume the structure as drawn. The source made the active and inactive calls. No cut-off for these calls is given here.

Tests used:
[1] = Half life in Swiss CD-1 mouse at 3 mg/kg, po administered as single dose by LC-MS analysis; assay type: ADME, organism-based; conditions: in vivo
Summary of the method: (§1)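 Male Swiss CD-1 mice received a single oral dose of 3 mg/kg in 1% methylcellulose/Tween80 (99:1); nine mice treated, three vehicle controls, three mice per time point. Serum analyzed by LC-MS for concentration–time profile.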

[2] = Cmax in Swiss CD-1 mouse at 3 mg/kg, po administered as single dose by LC-MS analysis; assay type: ADME, organism-based; design: route oral, dose 3 mg/kg; conditions: in vivo; summary of the method: as §1
[3] = Tmax in Swiss CD-1 mouse at 3 mg/kg, po administered as single dose by LC-MS analysis; assay type: ADME, organism-based; conditions: in vivo; summary of the method: as §1
[4] = target: T1, Bifunctional epoxide hydrolase 2 (Homo sapiens, UniProt P34913); assay: Inhibition of human sEH (1 to 555 residues) expressed in Escherichia coli BL21-(DE3) using PHOME substrate incubated for 30 to 45 mins by fluorescence based assay
T1 sequence (P34913 whole entry): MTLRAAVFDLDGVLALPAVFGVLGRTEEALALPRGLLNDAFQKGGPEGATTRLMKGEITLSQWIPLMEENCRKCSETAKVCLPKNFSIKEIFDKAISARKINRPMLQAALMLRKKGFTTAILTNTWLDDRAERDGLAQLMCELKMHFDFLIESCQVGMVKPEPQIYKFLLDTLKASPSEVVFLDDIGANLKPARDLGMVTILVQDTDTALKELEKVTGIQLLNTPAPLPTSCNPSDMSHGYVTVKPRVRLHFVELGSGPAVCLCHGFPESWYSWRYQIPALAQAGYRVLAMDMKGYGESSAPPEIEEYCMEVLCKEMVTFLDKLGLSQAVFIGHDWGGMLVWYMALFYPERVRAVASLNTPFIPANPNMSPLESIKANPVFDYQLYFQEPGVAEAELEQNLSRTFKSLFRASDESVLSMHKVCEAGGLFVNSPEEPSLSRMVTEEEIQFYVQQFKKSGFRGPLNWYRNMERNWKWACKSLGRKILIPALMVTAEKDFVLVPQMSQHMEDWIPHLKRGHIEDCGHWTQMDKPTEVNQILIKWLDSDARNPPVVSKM

[5] = Solubility in pH 7.4 DPBS buffer; assay type: physicochemical
[6] = target: T2, Polyunsaturated fatty acid lipoxygenase ALOX15 (Homo sapiens) (UniProt P16050); assay: Activation of 15-LOX in human PMNL pre-incubated for 15 mins before addition of AA and A23187 and measured after 10 mins by HPLC/UV assay; conditions: filed as activator, time 25.0 min
T2 sequence (whole entry): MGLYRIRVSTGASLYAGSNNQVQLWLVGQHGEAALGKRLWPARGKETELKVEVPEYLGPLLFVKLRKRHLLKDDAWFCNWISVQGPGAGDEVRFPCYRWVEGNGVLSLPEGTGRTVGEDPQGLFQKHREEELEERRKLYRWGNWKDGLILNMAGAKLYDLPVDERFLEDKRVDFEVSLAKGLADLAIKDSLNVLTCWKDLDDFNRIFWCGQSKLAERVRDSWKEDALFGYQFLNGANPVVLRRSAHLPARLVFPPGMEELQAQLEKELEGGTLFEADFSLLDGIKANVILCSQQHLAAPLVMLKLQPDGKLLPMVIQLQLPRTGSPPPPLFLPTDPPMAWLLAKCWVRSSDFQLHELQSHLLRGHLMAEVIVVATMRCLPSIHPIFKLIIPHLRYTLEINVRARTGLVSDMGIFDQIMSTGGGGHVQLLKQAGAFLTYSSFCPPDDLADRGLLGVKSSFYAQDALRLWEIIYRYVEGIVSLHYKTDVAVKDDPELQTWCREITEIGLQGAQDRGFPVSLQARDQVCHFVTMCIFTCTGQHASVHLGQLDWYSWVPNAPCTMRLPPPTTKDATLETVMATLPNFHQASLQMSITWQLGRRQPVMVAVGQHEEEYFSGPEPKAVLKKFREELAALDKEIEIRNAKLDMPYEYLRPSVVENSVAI

Mus musculus [7] = species on record: Mus musculus; assay: Inhibition of sEH in naive mouse assessed as increase in plasma EET/DHET ratio level; assay type: functional
Summary of the method: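 Plasma from naive mice given a single oral 3 mg/kg dose analyzed for EET/DHET ratio as a read-out of sEH inhibition.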

Mus musculus [8] = assay: Anti-fibrotic activity in C57BL/6 mouse model of unilateral ureter obstruction-induced kidney inflammation and fibrosis assessed as inhibition of tubulo-interstitial fibrosis by measuring reduced blue staining of collagen fibers in AZAN-stained sections at 3 mg/kg, ip dosed daily for 7 days by AZAN trichrome staining method; assay type: functional, organism-based; conditions: time 7.0 day
Summary of the method: (§2)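 Mice with unilateral ureter obstruction to induce kidney inflammation and fibrosis, given compound or vehicle intraperitoneally. Ligated (UUO) and contralateral kidneys taken at day 7. Fibrosis read by AZAN and Sirius Red staining, with Sirius Red imaged under bright and polarized light. Macrophages detected by F4/80 staining, quantified as positive area. Col1a1, FN1, TNFα and Ccl2 mRNA measured in whole-kidney homogenates by real-time qRT-PCR normalized to GAPDH.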

Mus musculus [9] = assay: Anti-fibrotic activity in C57BL/6 mouse model of unilateral ureter obstruction-induced kidney inflammation and fibrosis assessed as inhibition of tubulo-interstitial fibrosis by measuring reduced fibrillar collagen at 3 mg/kg, ip dosed daily for 7 days by Sirius red staining method; assay type: functional, organism-based; conditions: time 7.0 day; summary of the method: as §2
Mus musculus [10] = assay: Anti-fibrotic activity in C57BL/6 mouse model of unilateral ureter obstruction-induced kidney inflammation and fibrosis assessed as reduction in Col1a1 mRNA expression at 3 mg/kg, ip dosed daily for 7 days by real-time qPCR analysis; assay type: functional, organism-based; conditions: time 7.0 day; summary of the method: as §2
Mus musculus [11] = assay: Anti-fibrotic activity in C57BL/6 mouse model of unilateral ureter obstruction-induced kidney inflammation and fibrosis assessed as reduction in FN1 mRNA expression at 3 mg/kg, ip dosed daily for 7 days by real-time qPCR analysis; assay type: functional, organism-based; conditions: time 7.0 day; summary of the method: as §2
Mus musculus [12] = assay: Anti-fibrotic activity in C57BL/6 mouse model of unilateral ureter obstruction-induced kidney inflammation and fibrosis assessed as reduction in macrophage infiltration into the obstructed kidney at 3 mg/kg, ip dosed daily for 7 days by F4/80 antibody staining based assay; assay type: functional, organism-based; conditions: time 7.0 day; summary of the method: as §2
Mus musculus [13] = assay: Anti-inflammatory activity in C57BL/6 mouse model of unilateral ureter obstruction-induced kidney inflammation and fibrosis assessed as reduction in Ccl2 mRNA expression at 3 mg/kg, ip dosed daily for 7 days by real-time qPCR analysis; assay type: functional, organism-based; conditions: time 7.0 day; summary of the method: as §2
Mus musculus [14] = assay: Anti-inflammatory activity in C57BL/6 mouse model of unilateral ureter obstruction-induced kidney inflammation and fibrosis assessed as reduction in TNFalpha mRNA expression at 3 mg/kg, ip dosed daily for 7 days by real-time qPCR analysis; assay type: functional, organism-based; conditions: time 7.0 day; summary of the method: as §2

Which half-life [1] does the source give for `C[C@H](C#Cc1cccc(C(=O)NCCC(c2ccc(F)cc2)c2ccc(F)cc2)c1)N(O)C(N)=O` here?
Its half-life is 1.3 h.

And the Cmax [2]?
The Cmax was 700 nM.

And the Tmax [3]?
The Tmax was 1 h.

What about the IC50 [4] of the same molecule?
Its IC50 is 1.2 nM.

What about the solubility [5] of the same molecule?
Its solubility is 3 µM (≈ 1.43 µg/mL).

What about the Activity [6] of the same molecule?
The Activity was “Active”.

What about the Activity (Mus musculus [7]) of the same molecule?
The Activity was “Active”.

And the Activity (Mus musculus [8])?
The Activity was “Active”.

What about the Activity (Mus musculus [9]) of the same molecule?
The Activity was “Active”.

What about the Activity (Mus musculus [10]) of the same molecule?
The Activity was “Active”.

What about the Activity (Mus musculus [11]) of the same molecule?
The Activity was “Active”.

And the Activity (Mus musculus [12])?
The Activity was “Active”.

What about the Activity (Mus musculus [13]) of the same molecule?
The Activity was “Active”.

And the Activity (Mus musculus [14])?
The Activity was “Active”.
